Laboratory results taken from paper PMC11184607 (ACS Pharmacology & Translational Science, 2024).
Bridge positions count the residues as written; N and C are the ends. Square brackets hold non-standard residues; d marks the D form. Peptide text beside a SMILES is read from it. * marks the point of attachment. NMe2Val = CC(C)[C@@H](C(=O)*)N(C)C; NMeI = CC[C@H](C)[C@H](NC)C(=O)O; NMeT = CN[C@H](C(=O)O)[C@@H](C)O; NMeL = CN[C@@H](CC(C)C)C(=O)O; dHiv = CC(C)[C@@H](O)C(=O)O; NMeS = CN[C@@H](CO)C(=O)O; dNMeA = CN[C@H](C)C(=O)O

Legend:
subcutaneous xenografts = settings: unmodified natural product; cited from earlier work
GSC line 83 = assay: GSC neurosphere viability, 72 h, line 83; format: cell-based, human; settings: read-out: EC50, GSC type 83
Hsp90 = assay: Immunoblot of Hsp90 in U87-MG cells; format: cell-based, human; settings: 1 30 nM, 2 1 μM, 24 h
Summary of the method: (§1)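 U87-MG cells in MEM with 10% FBS are exposed 24 h to test compound (30 nM or 1 μM) or 0.1% DMSO. Protein-matched lysates (BCA) are run on SDS-PAGE, transferred to PVDF and detected with HRP secondary. Signals are normalized to α-tubulin and expressed relative to control. Three independent experiments; one-way ANOVA then t-test.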

[1] = test system: patient-derived GSCs (M120, MGG6, M76, GBM8, and 157); format: cell-based, human; settings: read-out: EC50, viability of 5/6 GSC lines; 72 h
[2] = test system: UPR markers (BiP, CHOP, sXBP1, GADD34, IRE1) mRNA; assay: qPCR of ER stress; format: cell-based, human; settings: 80 nM plus thapsigargin 300 nM, 24 h
Summary of the method: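 GSC neurospheres (MGG6, 83, M76, GBM8) are treated 24 h with test compound 80 nM, thapsigargin 300 nM, both together, or 0.1% DMSO. BiP, CHOP, sXBP1, GADD34 and IRE1 mRNA are measured by qPCR normalized to GAPDH and expressed as fold-change versus vehicle.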

[3] = test system: WT and mutant (R66I) Sec61α HCT116 colon cancer cells; assay: Viability of WT versus Sec61α R66I mutant HCT116 cells; format: cell-based, human; settings: 72 h and 6 days (3 + 3 day exposure)
Hsp70 = assay: Immunoblot of Hsp70 in U87-MG cells; format: cell-based, human; settings: 1 30 nM, 2 1 μM, 24 h
Summary of the method: as §1

U251 GBM cells = assay: Cell viability; format: cell-based, human; settings: read-out: EC50, U251 cells; 72 h
Summary of the method: (§2)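 Cells are grown at 37 °C in 5% CO2. U87-MG and U251 are in MEM with 10% FBS, SF-268 in DMEM with 10% FBS, and SF-295 in RPMI 1640 with 10% FBS. HUVECs are pooled donors. Exposure is to the test compound (0.1 nM–1 μM) or 0.1% DMSO for 72 h. Viability is read by ATP luminescence as % of vehicle, n = 3 wells. […] comes from a logistic nonlinear fit over three independent comparisons.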

SF-268 GBM cells = assay: Cell viability; format: cell-based, human; settings: read-out: EC50, SF-268 cells; 72 h
Summary of the method: as §2

GSC 157 neurospheres = assay: Neurosphere morphology of GSC 157 by light microscopy; format: cell-based, human; settings: 100 nM, 24 h, relative to control-treated cells
Summary of the method: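 Patient-derived GSC 157 cells are dissociated from tumour and expanded as neurospheres in medium with heparin 2 μg/mL, EGF 20 ng/mL and bFGF 10 ng/mL. Neurospheres receive test compound at 100 nM for 24 h. Morphology and neurosphere size are compared with control-treated cells.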

BiP = assay: Immunoblot of BiP expression; format: cell-based, human
[4] = test system: HEK293FRT cells expressing WT or mutant (R66I) Sec61α; assay: Viability of WT versus Sec61α R66I mutant HEK293 cells; format: cell-based, human; settings: 72 h or 3 + 3 day exposure
Summary of the method: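 HEK293FRT cells carrying Sec61α R66I, with wild-type comparators, are grown in DMEM with 10% FBS, 6 mM L-glutamine and 1 mM pyruvate. They are exposed to increasing test compound concentrations or 0.1% DMSO for 72 h, or 3 + 3 days to avoid nutrient deprivation. ATP viability is read as % of vehicle, n = 3 wells. Logistic nonlinear fit; ≥3 independent experiments.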

U87-MG GBM cells = assay: Cell viability; format: cell-based, human; settings: read-out: EC50, U87-MG cells; 72 h
Summary of the method: as §2

Gluc-U87 cells = assay: Viability of adherent GLuc-U87 cells; format: cell-based, human; settings: 0.3–300 nM

SMILES: CC[C@H](C)[C@H]1C(=O)N[C@@H](C)C(=O)N(C)[C@@H](CC(C)C)C(=O)N[C@@H](Cc2ccc(OC)cc2)C(=O)N(C)[C@H](C)C(=O)O[C@H](C)[C@H](N(C)C(=O)[C@H](CC(C)C)N(C)C(=O)[C@H](COC)N(C)C(=O)[C@H](OC(=O)[C@H](C(C)C)N(C)C)C(C)C)C(=O)N(C)[C@@H](COC)C(=O)N1C [compound 1, Coibamide A] (NMe2Val-[dHiv][NMeS](Me)[NMeL][NMeT][NMeS](Me)[NMeI]A[NMeL]Y(Me)[dNMeA]; ester 4-C)
- Safety after repeat dosing in mice bearing subcutaneous xenografts (subcutaneous xenografts): adverse safety profile
- EC50 (GSC line 83): ~100 nM
- Hsp90 expression (Hsp90): upregulation
- EC50 [1]: < 4 nM
- Effect on thapsigargin-induced upregulation of all UPR markers, GSC line MGG6 [2]: almost completely abrogated
- Effect of Sec61α R66I mutation on cytotoxic response relative to WT HCT116 cells [3]: mild resistance
- Hsp70 expression (Hsp70): upregulation
- EC50 (U251 GBM cells): > 700 nM
- EC50 (SF-268 GBM cells): > 700 nM
- Change in neurosphere morphology (GSC 157 neurospheres): reduction in neurosphere size
- BiP expression, GSC line 83 (BiP; 1 250 nM and 500 nM, 2 3 µM, 72 h): decrease
- BiP protein expression, GSC MGG6 neurospheres and adherent U87-MG cells (BiP; immunoblot, 24 h): downregulation
- Response of mutant Sec61(R66I) HEK293 cells relative to WT [4]: resistant
- EC50 (U87-MG GBM cells): 18 nM
- Cell viability at 18 h (Gluc-U87 cells): no change in cell viability
